≈ marks a conversion by molar mass, not a printed value.
How the values were obtained:
[1] = species: Homo sapiens; experiment: Evaluated for inhibition of adenosine accumulation in human erythrocytes at the concentration of 10 uM of compound; format: functional
In short: (§1)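 Inhibitor-stop assay of human erythrocytes (10% suspension, v/v) at room temperature. Analogue (up to 10 μM) was preincubated with triplicate cell aliquots for 10 min, then [8-¹⁴C]adenosine was added (final 10 μM). Uptake was stopped after 0.5 s with ice-cold 750 μM dilazep and centrifugation through oil. Cell radioactivity was counted, corrected for extracellular trapping.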

[2] = tested on: B16; experiment: Compound was tested in vitro for growth inhibitory activity against B16 melanoma cell line; format: functional; conditions: Mus musculus, read-out: ID50 (the source's name)
In short: (§2)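 B16 melanoma cells in RPMI-1640 with 15% heat-inactivated FBS and antibiotics, seeded at 2-3 × 10³ cells/well on day 0. Graded analogue (12 concentrations) added day 1, then 3 days at 37 °C. MTT 4 h, formazan dissolved in acidic isopropanol, absorbance read. ID50 from curve fit, eight determinations per concentration.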

[3] = species: Homo sapiens; experiment: Compound was tested for the inhibition of adenosine transport into human erythrocytes; format: functional; in short: as §1
[4] = biological target: T1, Adenosine deaminase (Bos taurus) (UniProt P56658); experiment: Tested for percentage inhibition against adenosine deaminase at the concentration 100 uM
T1 sequence (whole entry): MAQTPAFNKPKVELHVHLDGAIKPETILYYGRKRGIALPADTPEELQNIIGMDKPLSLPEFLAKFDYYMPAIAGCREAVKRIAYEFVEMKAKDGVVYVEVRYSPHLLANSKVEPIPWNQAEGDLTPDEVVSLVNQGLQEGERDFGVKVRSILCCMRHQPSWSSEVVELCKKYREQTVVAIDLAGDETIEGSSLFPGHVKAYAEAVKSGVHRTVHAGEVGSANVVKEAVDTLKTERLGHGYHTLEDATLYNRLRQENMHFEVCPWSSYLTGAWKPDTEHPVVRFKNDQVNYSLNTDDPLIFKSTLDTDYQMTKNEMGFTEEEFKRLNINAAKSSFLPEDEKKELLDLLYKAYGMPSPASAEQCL
In short: (§3)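 Calf intestinal mucosa ADA (0.003 unit) in 1 mL of 50 mM potassium phosphate, pH 7.4, at 30 °C. Substrate was 25 μM adenosine, about Km. Analogue tested at 100 μM, reported as percent inhibition.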

[5] = biological target: T1, Adenosine deaminase (Bos taurus); experiment: Tested for inhibition against calf intestinal mucosa adenosine deaminase (ADA); format: tissue-based; conditions: concentration not given here; in short: as §3
[6] = tested on: L1210 (1565); experiment: Tested in vitro inhibitory activity against murine L 1210 leukemia cells line; format: functional; conditions: Mus musculus, read-out: ID50 (the source's name)
In short: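 L1210 cells in RPMI-1640 with 10% heat-inactivated FBS plus mercaptoethanol (doubling time 12 h); 1 × 10^3 cells seeded day 0, graded analogue concentrations added day 1, cultured 3 days at 37 °C. Growth read by MTT reduction (4 h), formazan in acidic isopropanol; ID50 fitted from 12 concentrations × eight determinations.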

[7] = tested on: B16; experiment: Tested in vitro inhibitory activity against murine B16 melanoma cells line; format: functional; conditions: Mus musculus, read-out: ID50 (the source's name)
In short: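 B16 cells maintained in RPMI-1640 with 15% heat-inactivated FBS and antibiotics (doubling time 21 h); 2-3 × 10^3 cells seeded day 0, graded analogue concentrations added day 1, 3 days at 37 °C. MTT 4 h, formazan solubilized in acidic isopropanol, absorbance read; ID50 from curve fit of 12 concentrations, eight determinations each.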

[8] = tested on: L1210 (1565); experiment: Compound was tested in vitro for growth inhibitory activity against murine L1210 leukemia cell line; format: functional; conditions: Mus musculus, read-out: ID50 (the source's name)
In short: as §2, with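 “Murine L1210” for “B16 melanoma”, “10%” for “15%”, “mercaptoethanol,” for “antibiotics,”, “1” for “2-3”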

[9] = tested on: B16; experiment: Compound was tested in vitro for growth inhibitory activity against murine B16 melanoma cell line; format: functional; conditions: Mus musculus, read-out: ID50 (the source's name); in short: as §2

OC[C@H]1OC(n2cnc3c(NCc4ccccc4)nncc32)[C@H](O)[C@@H]1O (stereo partly specified)
Inhibition [1]: 45%

OC[C@H]1OC(n2nnc3c(NCc4ccccc4)nncc32)[C@H](O)[C@@H]1O (stereo partly specified)
IC50 [2]: 35.8 µg/mL (≈ 99.9 µM) | Inhibition [3]: 34%

Nc1nncc2c1ncn2[C@@H]1O[C@H](CO)[C@@H](O)[C@H]1O
inhibition [4]: 15%

Nc1nncc2c1nnn2C1O[C@H](CO)[C@@H](O)[C@H]1O (stereo partly specified)
inhibition [5]: 7%

Nc1ccn([C@@H]2O[C@H](CO)[C@@H](O)[C@@H]2O)c(=O)n1 [CYTARABINE]
IC50 [6]: < 0.1 µg/mL | IC50 [7]: < 0.1 µg/mL

O=c1[nH]cc(F)c(=O)[nH]1 [FLUOROURACIL]
IC50 [6]: < 0.1 µg/mL | IC50 [7]: < 0.1 µg/mL

CN(Cc1cnc2nc(N)nc(N)c2n1)c1ccc(C(=O)N[C@@H](CCC(=O)O)C(=O)O)cc1 [METHOTREXATE]
IC50 [8]: < 0.1 µg/mL | IC50 [9]: < 0.1 µg/mL
